Experimental data from EPA's CvTdb concentration-time database.

Tests used:
[1] = tested on: human; assay: concentration in blood after dosing; details: dosed: phenacetin, 250 mg, iv, male
How it was run: (§1)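 Points were largely digitised from plot screenshots with WebPlotDigitizer or otherwise copied from tables, and they remain in the units each source reported. They come from published in vivo toxicokinetic studies and two structured collections. Sampling and analytical methods follow each source and were often not reported.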

[2] = tested on: human; assay: concentration in blood after dosing; details: dosed: phenacetin, 1 g, oral, male
How it was run: as §1

[3] = tested on: human; assay: concentration in blood after dosing; details: 40 min; dosed: phenacetin; 0.25 g; oral; male
How it was run: as §1

[4] = tested on: human; assay: concentration in blood after dosing; details: dosed: phenacetin, 250 mg, iv, male; remark: listed apart in the source
How it was run: as §1

[5] = tested on: human; assay: concentration in blood after dosing; details: dosed: phenacetin, 250 mg, iv, male; remark: listed apart in the source
How it was run: as §1

[6] = tested on: human; assay: concentration in blood after dosing; details: dosed: phenacetin, 250 mg, iv, male; remark: listed apart in the source
How it was run: as §1

[7] = tested on: human; assay: concentration in blood after dosing; details: dosed: phenacetin, 1 g, oral, male; remark: listed apart in the source
How it was run: as §1

[8] = tested on: human; assay: concentration in blood after dosing; details: dosed: phenacetin, 250 mg, iv, male; remark: listed apart in the source
How it was run: as §1

[9] = tested on: human; assay: concentration in blood after dosing; details: dosed: phenacetin, male
How it was run: as §1

[10] = tested on: dog; assay: concentration in plasma after dosing; details: dosed: phenacetin, 1 mg/kg, iv, duration: 5 min, male, beagle
How it was run: as §1

[11] = tested on: rat; assay: concentration in plasma after dosing; details: dosed: phenacetin, oral

CCOc1ccc(NC(C)=O)cc1 [phenacetin]
Details | concentration in blood [ng/mL] | concentration in plasma [ng/mL]
[1], 1 h | 640 | –
[1], 1.5 h | 460 | –
[1], 2 h | 430 | –
[1], 3 h | 220 | –
[1], 10 min | 2610 | –
[1], 20 min | 1770 | –
[1], 40 min | 940 | –
[2], 4 h | 2120 | –
[2], 5 h | 670 | –
[4], 1 h | 1540 | –
[4], 1.5 h | 1010 | –
[4], 2 h | 690 | –
[4], 3 h | 180 | –
[4], 10 min | 3420 | –
[4], 20 min | 2620 | –
[4], 40 min | 1890 | –
[5], 1 h | 920 | –
[5], 1.5 h | 820 | –
[5], 2 h | 590 | –
[5], 3 h | 330 | –
[5], 4 h | 150 | –
[5], 10 min | 3060 | –
[5], 20 min | 2090 | –
[5], 40 min | 1180 | –
[6], 1 h | 660 | –
[6], 1.5 h | 500 | –
[6], 2 h | 210 | –
[6], 3 h | 80 | –
[6], 10 min | 1860 | –
[6], 20 min | 1080 | –
[6], 40 min | 980 | –
[7], 1 h | 4600 | –
[7], 1.5 h | 1220 | –
[7], 2 h | 750 | –
[7], 3 h | 360 | –
[7], 4 h | 330 | –
[7], 5 h | 190 | –
[7], 20 min | 300 | –
[7], 40 min | 4510 | –
[8], 1 h | 740 | –
[8], 1.5 h | 310 | –
[8], 2 h | 190 | –
[8], 3 h | 80 | –
[8], 10 min | 2920 | –
[8], 20 min | 1910 | –
[8], 40 min | 1090 | –
[10], 0.2422 h | – | 1250
[10], 0.3263 h | – | 884
[10], 0.4969 h | – | 529
[10], 1.165 h | – | 136
[10], 1.67 h | – | 63.4
[10], 2.162 h | – | 32.4
[10], 3.172 h | – | 13.5

Details | concentration in blood [ng/mL]
[3] | 230

Details | concentration in blood [ng/mL] | concentration in plasma [µM]
[9], 1 h, 0.25 g, oral | 180 | –
[9], 1 h, 1 g, oral | 2750 | –
[9], 1 h, 250 mg, iv | 670 | –
[9], 1.5 h, 1 g, oral | 3360 | –
[9], 1.5 h, 250 mg, iv | 510 | –
[9], 2 h, 1 g, oral | 1880 | –
[9], 2 h, 250 mg, iv | 370 | –
[9], 3 h, 1 g, oral | 820 | –
[9], 3 h, 250 mg, iv | 240 | –
[9], 4 h, 1 g, oral | 530 | –
[9], 4 h, 250 mg, iv | 130 | –
[9], 5 h, 1 g, oral | 410 | –
[9], 10 min, 250 mg, iv | 2670 | –
[9], 20 min, 0.25 g, oral | 340 | –
[9], 20 min, 250 mg, iv | 1260 | –
[9], 40 min, 0.25 g, oral | 310 | –
[9], 40 min, 250 mg, iv | 910 | –
[11], 0.25 h, 250 mg/kg, Wistar | – | 129
[11], 0.5 h, 250 mg/kg, Wistar | – | 105
[11], 1 h, 250 mg/kg, Wistar | – | 92.6
[11], 2 h, 250 mg/kg, Wistar | – | 11.5
[11], 3 h, 250 mg/kg, Wistar | – | 1.59

[11], male, Sprague Dawley
Details | concentration in plasma [ng/mL]
0.1117 h, 360 mg/kg | 14500
0.193 h, 360 mg/kg | 24300
0.249 h, 10 mg/kg | 2910
0.2743 h, 360 mg/kg | 30300
0.5079 h, 360 mg/kg | 28500
0.772 h, 360 mg/kg | 25500
0.9929 h, 10 mg/kg | 193
1.006 h, 360 mg/kg | 23900
1.524 h, 360 mg/kg | 14300
1.985 h, 10 mg/kg | 34.3
2.022 h, 360 mg/kg | 11300
3.99 h, 10 mg/kg | 12.9
4.033 h, 360 mg/kg | 4510
5.995 h, 10 mg/kg | 8.58
7.985 h, 10 mg/kg | 8.58
8.005 h, 360 mg/kg | 913
11.99 h, 360 mg/kg | 171
268 s, 10 mg/kg | 893
